The source of these data is ChEMBL document CHEMBL4765236, “Insights into the Antimicrobial Activity and Cytotoxicity of Engineered α-Helical Peptide Amphiphiles” (J Med Chem, 2016).

The source made the active and inactive calls. The rule behind the calls is not given here.

Data set [1] concerns Cell membrane. Nature of the data set: Induction of outer membrane permeabilization in Escherichia coli O157:H7 CICC 21530 assessed as increase in fluorescence intensity at 7.5 uM by NPN-dye based fluorescence assay. In kind it is subcellular.
In data set [2] the test system is Staphylococcus aureus. Put plainly: Induction of morphological changes in Staphylococcus aureus ATCC 29213 assessed as membrane alteration at 1 times MIC after 60 mins by TEM analysis. In kind it is functional, organism-based.
For data set [3], the system named is Escherichia coli. Nature of the data set: Induction of morphological changes in Escherichia coli O157:H7 CICC 21530 assessed as membrane alteration at 1 times MIC after 60 mins by TEM analysis. Type of data set: functional, organism-based.
The subject of data set [4] is Staphylococcus aureus. Nature of the data set: Induction of morphological changes in Staphylococcus aureus ATCC 29213 assessed as intracellular changes at 1 times MIC after 60 mins by TEM analysis. In kind it is functional, organism-based.
For data set [5], the system named is Escherichia coli. Put plainly: Induction of morphological changes in Escherichia coli O157:H7 CICC 21530 assessed as intracellular changes at 1 times MIC after 60 mins by TEM analysis. In kind it is functional, organism-based.
Data set [6] deals with HepG2. Nature of the data set: Induction of ROS generation in human HepG2 cells assessed as increase in fluorescence intensity up to 32 uM incubated for 8 hrs by DCFH-DA staining-based fluorescence analysis. In kind it is functional, cell-based. To be noted: dose microM <=32, time 8.0 hrs.
Data set [7] deals with Staphylococcus aureus. Put plainly: Induction of morphological changes in Staphylococcus aureus ATCC 29213 assessed as membrane damage at 1 times MIC after 60 mins by TEM analysis. Type of data set: functional, organism-based.
The test system of data set [8] is Escherichia coli. Put plainly: Induction of morphological changes in Escherichia coli O157:H7 CICC 21530 assessed as membrane damage at 1 times MIC after 60 mins by TEM analysis. Type of data set: functional, organism-based.
The subject of data set [9] is Staphylococcus aureus. Nature of the data set: Induction of morphological changes in Staphylococcus aureus ATCC 29213 assessed as outflow of cytoplasm at 1 times MIC after 60 mins by TEM analysis. Type of data set: functional, organism-based.
For data set [10], the system named is Cell membrane. Nature of the data set: Induction of cell membrane disruption in Staphylococcus aureus ATCC 29213 assessed as spread of fluorescent signal across membrane surface at 1 times MIC in presence of FITC-labelled compound after 30 mins by confocal laser-scanning microscope analysis. Type of data set: subcellular.
In data set [11] the test system is RAW264.7. Nature of the data set: Antiinflammatory activity against mouse RAW264.7 cells assessed as inhibition of LPS-induced nitric oxide production at 32 uM measured after 24 hrs by Griess reagent based ELISA. Type of data set: functional, cell-based. In a few lines: (§1)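 RAW264.7 cells plated at 1-2 × 10^5 cells/mL and stimulated with 500 ng/mL LPS with or without peptide (0.5-64 µM) for 24 h at 37 °C. Controls were untreated cells and LPS alone. TNF-α in the supernatant measured by ELISA. NO measured by Griess reagent (1% sulfanilamide, 0.1% naphthylethylenediamine, 5% phosphoric acid).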

Data set [12] has as its system RAW264.7. Nature of the data set: Antiinflammatory activity against mouse RAW264.7 cells assessed as inhibition of LPS-induced TNF-alpha production at 4 uM measured after 24 hrs by […] ELISA. In kind it is functional, cell-based. Summed up:
as §1
On the technique in general: Nitrite, measured by Griess reagent, commonly stands in for NO production.

For data set [13], the system named is HepG2. Nature of the data set: Induction of morphological changes in human HepG2 cells assessed as decrease in adhesive monolayer at 32 uM after 24 hrs by inverted microscope analysis. Type of data set: functional, cell-based.
Data set [14] deals with HepG2. Nature of the data set: Induction of morphological changes in human HepG2 cells assessed as roughness of cell membrane at 32 uM after 24 hrs by SEM analysis. In kind it is functional, cell-based.
Data set [15] has as its system HepG2. Nature of the data set: Induction of morphological changes in human HepG2 cells assessed as shriveled cells at 32 uM after 24 hrs by SEM analysis. In kind it is functional, cell-based.
The test system of data set [16] is HepG2. Put plainly: Induction of morphological changes in human HepG2 cells assessed as cytoskeleton damage at 32 uM after 24 hrs by SEM analysis. Type of data set: functional, cell-based.
Data set [17] deals with HepG2. Put plainly: Induction of apoptosis in human HepG2 cells assessed as nuclear fragmentation at 32 uM measured after 8 hrs by DAPI staining based confocal microscopy. In kind it is functional, cell-based. In a few lines: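 HepG2 cells treated with 32 µM peptide for 2, 4 or 8 h and stained with DAPI. Nuclear morphology imaged by confocal microscopy, with untreated cells as control.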

A short description of data set [18]: Drug localization in cell membrane of human HepG2 cells assessed as green fluorescent signal in presence of FITC-labelled peptide at 32 uM measured up to 8 hrs by DAPI staining based confocal microscopy. To be noted: hepg2, 8 h. Type of data set: ADME, cell membranes. Summed up:
(§2)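 HepG2 cells incubated with FITC-labelled peptide at 32 µM. Fluorescence distribution imaged by confocal laser-scanning microscopy at intervals (1, 4 and 8 h).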

A short description of data set [19]: Drug distribution in human HepG2 cells assessed as fluorescence signal in presence of FITC-labelled peptide at 32 uM measured after 8 hrs by DAPI staining based confocal microscopy. Type of data set: ADME, cell-based. To be noted: hepg2, 8 h. In a few lines: as §2
Data set [20] concerns HepG2. Put plainly: Induction of ROS generation in human HepG2 cells assessed as increase in fluorescence intensity up to 32 uM by DCFH-DA staining-based fluorescence analysis. In kind it is functional, cell-based. The settings on record: dose microM <=32, time 8.0 hrs, TDE = time-dependent effect.
Data set [21] can be described thus: Drug localization in cytoplasm of human HepG2 cells assessed as fluorescent signal in presence of FITC-labelled peptide at 32 uM measured up to 8 hrs by DAPI staining based confocal microscopy. The settings on record: hepg2, 8 h. Type of data set: ADME, subcellular. In a few lines:
as §2

As for H-WGEAFSAGVHRLANGGNG-NH2, the result with Cell membrane [1] and in the data set on HepG2 [6] was inactive. Also, the result with Staphylococcus aureus [2], with Escherichia coli [3], with Staphylococcus aureus [4] and with Escherichia coli [5] was Active.

With H-WLRAFRRLVRRLARGLRR-NH2, the outcome with Staphylococcus aureus [7], in the data set on Escherichia coli [8], with Staphylococcus aureus [9], with Cell membrane [10], with RAW264.7 [11] and with RAW264.7 [12] was Active. For the same substance, the outcome in the data set on HepG2 [13], in the data set on HepG2 [14], in the data set on HepG2 [15], in the data set on HepG2 [16] and in the data set on HepG2 [17] was Active. In addition, the Drug uptake entry in [18] and in data set [19] was “Active” each time. Moreover, the Activity entry in the data set with HepG2 [20] is “Tde”.

Regarding H-WLRAFRRLVRRLARLLRR-NH2, the Drug uptake result in data set [21] was “Not Active”.
